In ChEMBL document CHEMBL4513216, “Probing the Open Global Health Chemical Diversity Library for Multistage-Active Starting Points for Next-Generation Antimalarials” (ACS Infect Dis, 2020):

Assay: Toxicity liver stage against HepG2, at 10uM
Format: cell-based
Parameters: test concentration 10 uM, cell line HepG2-A16-CD81EGFP
Details: human, HepG2-A16-CD81EGFP cells; read-out: INHIBITION
How it was run: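 Uninfected HepG2-A16-CD81EGFP cells, 3 × 10^3 per well, 1536-well, plated on prespotted compound at 10 μM final, parasite-free screening media added to match infected plates; puromycin 10 μM positive, DMSO 0.5% negative; run in parallel with 48 h PbLuc assay at 37 °C, 5% CO2; viability by CellTiter-Glo luminescence, normalized to controls.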

Cc1nn(CCC#N)c(C)c1[C@@H]1C=C[C@@H](NCc2ccc(F)cc2)C1
cytotoxicity at 10 µM: 2%

CCc1nc(-c2ccc(NC(=O)N3CCOCC3)cc2)no1
cytotoxicity at 10 µM: 5.48%

O=C(Nc1ccc(Br)cc1F)c1cc(CN2CCOCC2)on1
cytotoxicity at 10 µM: 6.39%

COCCn1c(-c2cccc(OC)c2)cnc1NC(=O)NCCC(C)C
cytotoxicity at 10 µM: 12.9%

CCOC(=O)[C@@H]1[C@H]2CN(C(=O)OC)CCN2C[C@H]1c1ccccc1
cytotoxicity at 10 µM: 6.72%

COc1cccc(-c2cc(C(=O)Nc3nc[nH]n3)[nH]n2)c1
cytotoxicity at 10 µM: -5.51%

O=C(Nc1ncnc2c1CCC2)c1cccc(F)c1
cytotoxicity at 10 µM: -172%

COCC(C)(O)CNC(=O)c1cc(-c2cc(OC)ccc2OC)nn1C (stereo unspecified)
cytotoxicity at 10 µM: -6.42%

CC(=O)OC1CN(c2nc3c(C)cccc3s2)C1
cytotoxicity at 10 µM: -5.14%

Cn1cccc1C(=O)N1CCC2(CC1)CN(S(C)(=O)=O)c1ccccc12
cytotoxicity at 10 µM: 4.73%

O=S(=O)(NC1=NCN(CCc2cccs2)CN1)c1ccc(Br)cc1
cytotoxicity at 10 µM: -2.35%

Cn1cc(CN2C[C@@H]3COC[C@]3(COc3ccc(C#N)cn3)C2)cn1
cytotoxicity at 10 µM: -11.3%

COCCC(=O)N1CCC2(CN(Cc3ccc(OC)c(F)c3)C2)C1
cytotoxicity at 10 µM: -10.4%

CC(C)c1noc(C2CCN(C(=O)c3cccs3)CC2)n1
cytotoxicity at 10 µM: 1.51%

CCn1nccc1CNc1nc(N)nc2c1nc(C)n2C
cytotoxicity at 10 µM: -8.13%

Cc1nc(NCCc2ccccc2)cc(C(=O)N2CCCCC2)n1
cytotoxicity at 10 µM: -6.27%

Cc1ccnn1CCNC(=O)c1cnc(N(C)C)nc1
cytotoxicity at 10 µM: 2.24%

Oc1cc(-c2ccccn2)nc(C2CCN(Cc3ccncc3)CC2)n1
cytotoxicity at 10 µM: -7.56%

c1cncc(CC2CN(c3cccnc3)CCO2)c1 (stereo unspecified)
cytotoxicity at 10 µM: -0.41%

NC(=O)CN1CCOCC(Cc2cccc(F)c2)C1 (stereo unspecified)
cytotoxicity at 10 µM: -12.2%

CC(C)(C)C(=O)Nc1ccc(Oc2ccsc2C(=O)O)cc1
cytotoxicity at 10 µM: 7.26%

Cn1cc(CNC(=O)Nc2ccc(S(=O)(=O)C(F)F)cc2)cn1
cytotoxicity at 10 µM: -5.09%

CC(NS(C)(=O)=O)C(=O)Nc1ccc2oc(C3CC3)nc2c1 (stereo unspecified)
cytotoxicity at 10 µM: 2.78%

CC(C)C(C#N)N1CCN(C(=O)c2cc(-c3ccccn3)no2)CC1 (stereo unspecified)
cytotoxicity at 10 µM: -1.54%

CC1CCC(O)(CSc2nnnn2C2CC2)CC1 (stereo unspecified)
cytotoxicity at 10 µM: -1.97%

COc1ccc(CNC(=O)N2CCc3sccc3C2)cc1O
cytotoxicity at 10 µM: 7.57%

CN(CC(N)=O)Cc1cc(Cl)cc2cccnc12
cytotoxicity at 10 µM: 6.37%

O=C(NS(=O)(=O)c1cccc(C(F)(F)F)c1)c1cscn1
cytotoxicity at 10 µM: 1.67%

COC(=O)c1cccc(S(=O)(=O)Nc2ccc(Cl)c(C(N)=O)c2)c1
cytotoxicity at 10 µM: 7.31%

CC(c1nc(C2CC2)no1)N1CCN(CCc2ccncc2)CC1 (stereo unspecified)
cytotoxicity at 10 µM: -5.65%

Cc1noc(C)c1CS(=O)(=O)CC(=O)NCCc1cccs1
cytotoxicity at 10 µM: -1.6%

COc1cccc(CCC(=O)Nc2ccn(C)n2)c1OC
cytotoxicity at 10 µM: -2.14%

CC(C(=O)Nc1ccc(C#N)cc1)N1CCc2ccccc21 (stereo unspecified)
cytotoxicity at 10 µM: -1.5%

COc1cc(CNC(=O)Nc2nnc(C(C)C)s2)ccc1O
cytotoxicity at 10 µM: -2.22%

CN(C)C(=O)CS(=O)(=O)Cc1ccn(-c2cccc(F)c2)n1
cytotoxicity at 10 µM: 3.03%

CCNC(=O)NCc1ccccc1NS(=O)(=O)c1ccccc1
cytotoxicity at 10 µM: 8.27%

COCCCN1CCC(NC2CSCCc3ccccc32)CC1 (stereo unspecified)
cytotoxicity at 10 µM: -3.32%

CCN(CC(F)(F)F)C(=O)C1CCCN(Cc2ccccn2)C1 (stereo unspecified)
cytotoxicity at 10 µM: -2.3%

Cc1cc(N(C)C)nc(N2CC(n3cccn3)C2)n1
cytotoxicity at 10 µM: -3.24%

c1cc(-c2noc(C3CCC3)n2)cc(N2CCCCC2)n1
cytotoxicity at 10 µM: -1.39%

CSCC(C)(O)CNC(=O)c1cc(F)ccc1Br (stereo unspecified)
cytotoxicity at 10 µM: -5.41%

CCC(CC)NC(=O)NCc1ccnc(-n2ccnc2C)c1
cytotoxicity at 10 µM: -1.21%

O=C(CCNS(=O)(=O)c1cccnc1)N1CCOC(c2ccccc2)C1 (stereo unspecified)
cytotoxicity at 10 µM: 5.11%

c1coc(CNc2nnc(Cc3ccsc3)o2)c1
cytotoxicity at 10 µM: -2.28%

CC1(C)CCC(CC(=O)O)c2ccccc21 (stereo unspecified)
cytotoxicity at 10 µM: 2.93%

Cn1ccnc1-c1noc(NCc2ccccc2)n1
cytotoxicity at 10 µM: -3.49%

CC(NC(=O)COC1CCCC1)c1nc(-c2ccccc2)c[nH]1 (stereo unspecified)
cytotoxicity at 10 µM: 4.24%

CCNC(=O)N1CCC(NC(=O)NCCc2cc3ccccc3o2)C1 (stereo unspecified)
cytotoxicity at 10 µM: -51.8%

CN(CC(O)C1CC1)C(=O)c1ccc(-c2nc(C3CC3)n[nH]2)cc1 (stereo unspecified)
cytotoxicity at 10 µM: -5.09%

Cc1cccc(OCCNC(=O)C(C)S(=O)(=O)c2ccccn2)c1 (stereo unspecified)
cytotoxicity at 10 µM: 5.76%

Cc1cc(CS(=O)(=O)N(C)C(C)c2ccc(Cl)cc2)on1 (stereo unspecified)
cytotoxicity at 10 µM: 9.72%

COC(=O)NCCC(=O)NC(c1ccc(Cl)cc1)C(F)(F)F (stereo unspecified)
cytotoxicity at 10 µM: 7.51%

CC(c1ccccn1)N(C)C(=O)NCCn1c(=O)oc2ccccc21 (stereo unspecified)
cytotoxicity at 10 µM: -6.37%

Cc1cnn(CCCOc2ccc3c(c2)OCO3)c1
cytotoxicity at 10 µM: 8.4%

O=C(Cc1ccccc1O)Nc1ccc(N2CCCC2)nc1
cytotoxicity at 10 µM: 9.31%

CC(=O)N(C)Cc1ccc(OCc2cccs2)cc1
cytotoxicity at 10 µM: 12.4%

CC(C(=O)NC(N)=O)N1CCN(c2ccc(C#N)cc2F)CC1 (stereo unspecified)
cytotoxicity at 10 µM: -4.4%

CCCS(=O)(=O)CC(=O)Nc1cc(CC(C)(C)C)n[nH]1
cytotoxicity at 10 µM: 2.43%

COc1cccc(CN(C)C(=O)CSc2ccc3c(c2)OCCO3)c1
cytotoxicity at 10 µM: -7.97%

CC(C)n1cc(CN2CCCN(C(=O)c3nccnc3N)CC2)cn1
cytotoxicity at 10 µM: 7.13%

CC(Oc1ccccc1C(F)(F)F)C(=O)NCCC(=O)N(C)C (stereo unspecified)
cytotoxicity at 10 µM: -4.25%

Cc1noc(C)c1S(=O)(=O)N1C[C@@H](C(=O)O)[C@H](c2ccccn2)C1
cytotoxicity at 10 µM: -6.71%

O=C1O[C@@H]2CN(Cc3ccncc3)C[C@@H]2N1CCCN1CCOCC1
cytotoxicity at 10 µM: -6.13%

Cc1ccc(C(=O)N2CCC3(CCC(=O)N(CCCO)C3)CC2)c(O)c1
cytotoxicity at 10 µM: 7.4%

COCCCN1CC2(CCN(C(=O)Cc3csc(C)n3)CC2)CC1=O
cytotoxicity at 10 µM: 5.06%

Cc1nc(CCN)cc(N2CCOc3ccc(Cl)cc3C2)n1
cytotoxicity at 10 µM: -0.29%

CSCc1ccc(N(C)CC2CCCN(C(C)C)C2)nc1 (stereo unspecified)
cytotoxicity at 10 µM: -128%

COCCN(Cc1ccsc1)C(=O)c1c(C)cc(C)[nH]c1=O
cytotoxicity at 10 µM: -2.42%

CCCn1ncnc1C(C)NC(=O)C1CCN(CC(N)=O)CC1 (stereo unspecified)
cytotoxicity at 10 µM: -140%

O=C(c1scc2c1OCCO2)N1CCN(Cc2cccc(F)c2)CC1
cytotoxicity at 10 µM: 0.993%

O=C(O)[C@@H]1CN(C(=O)NCC2CCCCC2)C[C@H]1c1ccccn1
cytotoxicity at 10 µM: 7.15%

CN(C)C(=O)N1CCCn2nc(CNC(=O)CCc3ccsc3)cc2C1
cytotoxicity at 10 µM: -1.77%

CC[C@@]1(O)CCN(C(=O)c2ccc(-c3ccco3)cc2)C[C@H]1O
cytotoxicity at 10 µM: 3.75%

CN(C)[C@H]1CCCCN(Cc2ccccc2Cn2cccn2)C1
cytotoxicity at 10 µM: -130%

COc1cc(N(C)Cc2cc(C(C)(C)C)n[nH]2)ncn1
cytotoxicity at 10 µM: -11.1%

C[C@@H]1CN(Cc2cc(C(F)(F)F)ccc2F)CC[C@@]1(O)C1CC1
cytotoxicity at 10 µM: 6%

COc1ccc(Cl)cc1S(=O)(=O)N(C)CC(=O)Nc1ccon1
cytotoxicity at 10 µM: -3.75%

Cc1nc2c(c(N3CCN(Cc4ccco4)CC3)n1)CCNCC2
cytotoxicity at 10 µM: -4.27%

CCSCC(C)NCc1nc(-c2cccnc2)no1 (stereo unspecified)
cytotoxicity at 10 µM: -7.66%

CC(=O)N[C@H]1CN(CC(=O)NCc2ccccc2C)C[C@@H]1C(C)C
cytotoxicity at 10 µM: 1.69%

O=C(Nc1cc(C(F)(F)F)c[nH]c1=O)N1CCSCC1
cytotoxicity at 10 µM: -5.1%

CCCc1nnc(NC(=O)NC(C)Cn2cccn2)s1 (stereo unspecified)
cytotoxicity at 10 µM: -4.05%

COC(=O)c1ccc(N2CCN(CC(=O)NC(N)=O)C(C)C2)cc1 (stereo unspecified)
cytotoxicity at 10 µM: -4.54%

Cc1cccc(OCCNC(=O)CN2CCN(C)CC2C)c1 (stereo unspecified)
cytotoxicity at 10 µM: -2.66%

O=C(O)c1cc(NS(=O)(=O)c2ccc(Br)s2)c(F)cc1F
cytotoxicity at 10 µM: -7.1%

CN(Cc1ccc(N(C)C)cc1)C(=O)c1cc2c([nH]c1=O)CCCC2=O
cytotoxicity at 10 µM: -3.34%

Cc1ccc(CNC(=O)CN2CCOC(Cn3cccn3)C2)s1 (stereo unspecified)
cytotoxicity at 10 µM: -24.1%

CN(C)c1cc(C(=O)N2CCN(c3nccs3)CC2)ccn1
cytotoxicity at 10 µM: -10.8%

O=C(NCc1ccoc1)Nc1cc(C(F)(F)F)c[nH]c1=O
cytotoxicity at 10 µM: -0.779%

Cc1cc(C)n(CC2CCCN2C(=O)Cc2c(C)nn(C)c2C)n1 (stereo unspecified)
cytotoxicity at 10 µM: -13.8%

Cc1ccc(OCc2nc(CNCC3CN(C)CCO3)cs2)cc1 (stereo unspecified)
cytotoxicity at 10 µM: -23.5%

O=C(CCN1CCc2c(ncn2C2CC2)C1)NC1CCCC1
cytotoxicity at 10 µM: -10.1%

CC(C)c1nc(C2CCCN(C(=O)c3ccc4nncn4c3)C2)no1 (stereo unspecified)
cytotoxicity at 10 µM: -4.38%

COCc1nc(C(=O)N2CCCC2Cn2cc(C)cn2)cs1 (stereo unspecified)
cytotoxicity at 10 µM: -1.36%

Cc1ccc(C(CNC(=O)Nc2cn[nH]c2)N2CCOCC2)o1 (stereo unspecified)
cytotoxicity at 10 µM: -24.8%

CCc1noc(C)c1C(=O)N1CCCN(Cc2cscn2)CC1
cytotoxicity at 10 µM: -0.448%

Cc1ccc2cccc(C(=O)N3CCN(c4cccnn4)CC3)c2n1
cytotoxicity at 10 µM: 1.91%

Cc1nn2cccnc2c1C(=O)N1CCCC(Nc2ccccc2)C1 (stereo unspecified)
cytotoxicity at 10 µM: 5.82%

CNc1nc(C2CCCN2)nc2c1CCN(S(=O)(=O)C1CCCCC1)C2 (stereo unspecified)
cytotoxicity at 10 µM: 9.17%

Cc1cccc(CO[C@@H]2CC[C@H]3[C@H]2OCCN3Cc2nccs2)n1
cytotoxicity at 10 µM: 5.2%

CN(C)CCN1CCCC12CCN(C(=O)c1ccoc1)CC2
cytotoxicity at 10 µM: -1.83%

O=C(CC1CC1)N1CCN(Cc2ccncc2)c2ncccc2C1
cytotoxicity at 10 µM: 10%

CCOCC1CN(C(=O)Cc2ccccn2)Cc2cnn(C)c21 (stereo unspecified)
cytotoxicity at 10 µM: 6.9%

Cc1ccc(CN2C[C@@H]3CCN(Cc4ccncc4)C(=O)[C@H]3C2)s1
cytotoxicity at 10 µM: 4.53%

CN1Cc2[nH]nc(COCC3CC3)c2C1
cytotoxicity at 10 µM: 18%

Cc1ncsc1CN1CC[C@H]2OCC[C@@]2(C(=O)NC2CC2)C1
cytotoxicity at 10 µM: 2.75%

O=C(CC1CCCC1)N1CCC2(CCN2Cc2ccc(F)cc2)C1 (stereo unspecified)
cytotoxicity at 10 µM: -5.66%

Cc1nnsc1CN1C[C@H]2CC[C@@H](C1)N(Cc1c(C)noc1C)C2=O
cytotoxicity at 10 µM: -4.56%

Cc1ccc(NC(=O)Nc2c(O)c3ccccc3oc2=O)cc1C
cytotoxicity at 10 µM: 5.89%

CCN1C(=O)CCC12CCC(NC(=O)c1cnccn1)CC2 (stereo unspecified)
cytotoxicity at 10 µM: -2.42%

CC(C)NC(=O)[C@H]1C[C@H]2CN(C(=O)NCc3ccccc3)C[C@@H]1O2
cytotoxicity at 10 µM: 5.5%
